Measurements from different studies.
Each line is one published result; the experiments were not run side by side.
Target: Platelet-derived growth factor receptor beta (PDGFRB, Homo sapiens, UniProt P09619)

SMILES | test | conditions | remaining binding [%]
CCN1CCN(Cc2ccc(C(=O)Nc3ccc(C)c(Oc4ccc5c(c4)CC(=O)N5)c3)cc2C(F)(F)F)CC1 | binding, competition with immobilised ligand | 1 µM | 0.85
O=C(c1ccc(Nc2nccc(-c3cc4ccccc4s3)n2)cc1)N1CCC(N2CCCC2)CC1 | binding, competition with immobilised ligand | 1 µM | 11
CC(=O)Nc1c(C(C)=O)c(=O)n(C)c2nc(-c3ccc(Cl)cc3Cl)c(-c3ccc(Cl)cc3)cc12 | cell-free assay, competition with immobilised ligand | 1 µM | 100
N[C@H]1CCN(c2nccc(-c3cnn4ncccc34)n2)C1 | binding | 1 µM | 93
COCCOc1nc(-c2ccc(Cl)nc2)nc2c1CN(C(=O)c1ncn3ccccc13)CC2 | cell-free assay, competition with immobilised ligand | 0.1 µM | 100
COC(=O)Nc1nc2ccc(C(=O)c3ccccc3)cc2[nH]1 | cell-free assay, competition with immobilised ligand | 10 µM | 3.2
CC(=O)C1=C(C)N(c2cccc(C(F)(F)F)c2)C(=O)N[C@@H]1c1ccc(C#N)nc1 | cell-free assay, competition with immobilised ligand | 1 µM | 94
C[C@@H]1CN(c2ccc3ncc(-c4ccc5[nH]nc(C6CC6)c5c4)n3n2)C[C@H](C)O1 | binding, competition with immobilised ligand | 0.5 µM | 12
C[C@@H](c1ccc(-n2cnc3c(N)ncnc32)cc1)N1CCc2nn(C)c(Cc3ccccc3)c2C1=O | binding, competition with immobilised ligand | 0.1 µM | 17
c1cnn2ncc(-c3ccnc(N4CCC45COC5)n3)c2c1 | binding | 1 µM | 78
CCC(=N\O)/C(C)=C/c1ccc(F)cc1 | cell-free assay, competition with immobilised ligand | 1 µM | 100
O=C(Nc1c[nH]nc1C(=O)NC1CCNCC1)c1cc(F)cc(F)c1 | binding, competition with immobilised ligand | 1 µM | 100
CN(C)c1ncc(F)c(-c2cnn3ncccc23)n1 | binding | 1 µM | 100
CNC(=O)[C@@H]1CC[C@@H](n2c(-c3ccc4cnccc4c3)nc3ccc(C(=O)NCc4cccc(C(N)=O)c4)cc32)C1 | binding, competition with immobilised ligand | 1 µM | 100
C[C@@H]1CN(c2cc(-c3n[nH]c4ccc(OC5(C)CC5)cc34)ncn2)C[C@H](C)O1 | cell-free assay, competition with immobilised ligand | 0.1 µM | 73
Cc1cnn2ncc(-c3ccnc(N(C)C)n3)c2c1 | binding | 1 µM | 100
O=C(NCCCN1CCOCC1)c1ccc(Nc2ncc(Cl)c(-c3ccc(Cl)s3)n2)cc1 | binding, competition with immobilised ligand | 1 µM | 0.05
N#Cc1ccccc1CSc1nnc2c(n1)[nH]c1ccccc12 | binding, competition with immobilised ligand | 10 µM | 91
CS(=O)(=O)NCC[C@H](NC(=O)c1cncc2c1cnn2-c1ccc(F)cc1)c1ccnc(S(C)(=O)=O)c1 | cell-free assay, competition with immobilised ligand | 1 µM | 100
CN(CCCC(F)(F)F)c1nccc(-c2cnn3ncccc23)n1 | binding | 1 µM | 95
O=C(c1ccc(Nc2ncc(Cl)c(-c3ccc(Cl)s3)n2)cc1)N1CCC(N2CCCC2)CC1 | binding, competition with immobilised ligand | 1 µM | 0
C[C@@H]1CCN(c2nccc(-c3cnn4ncccc34)n2)C1 | binding | 1 µM | 100
Cc1nccc(COC(=O)N2C[C@@H]3[C@@H](CNC(=O)c4ccc5[nH]nnc5c4)[C@@H]3C2)n1 | cell-free assay, competition with immobilised ligand | 1 µM | 84
COc1cnc(Nc2cccc(S(N)(=O)=O)c2)nc1N1CCN(c2ccccc2)CC1 | binding, competition with immobilised ligand | 1 µM | 87
C=CC(=O)N1CCC(C(=O)NCC(=O)N2CCN(c3nc(-c4cnc(N)nc4C(F)F)nc(N4CCOCC4)n3)CC2)CC1 | binding, competition with immobilised ligand | 1 µM | 100
